The target in data set [1] is T1, CB1 (Homo sapiens, UniProt P21554). The data set is classed as cell-based.
The next data set concerns MDCK-mdr1 cells. The data set is described as follows: MDCK-mdr1 permeability assay. The data set is classed as in vitro ADME, canine. To be noted: apical to basal, 10 μM, 1 h at 37 °C. The essentials:
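MDCK cells transfected with human MDR1 grown on filters for 4 days to confluence in DMEM/F12 with 10% FBS and antibiotics. Test compound added apically in HBSS with 25 mM D-glucose, HEPES-buffered to pH 7.4. Apical and basal samples collected, dried under nitrogen, and quantified by LC-MS/MS in MRM mode. Percent transfer apical to basal reported; mean of 2–3 measurements.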

A short description of data set [2]: pharmacokinetic evaluation in vivo, plasma and brain levels after oral dosing. Also on record: species or system Sprague–Dawley rats.
The nature of data set [3]: metabolic stability in human hepatic S9 fraction. The data set is classed as in vitro ADME. The essentials:
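Pooled mixed-gender human hepatic S9 at 1 mg/mL, test compound at 10 μM final. Buffer: 50 mM potassium phosphate pH 7.4, 3 mM MgCl2, NADPH-regenerating system (1 mM NADP, 5 mM glucose-6-phosphate, 1 unit/mL G6PDH). Triplicates sampled at 0, 15, 30, 60, 120 min. Stopped with 3 vol acetonitrile; LC-MS/MS against standard curves in blank matrix. Read-out is percent remaining.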

For data set [4], the target named is T1, CB1. It counts as binding. To be noted: selectivity, [3H]CP55940 displacement.
For data set [5] the following is noted: SD rats, 2–3 h postdose; cited from earlier work.

T1 sequence (P21554 whole entry): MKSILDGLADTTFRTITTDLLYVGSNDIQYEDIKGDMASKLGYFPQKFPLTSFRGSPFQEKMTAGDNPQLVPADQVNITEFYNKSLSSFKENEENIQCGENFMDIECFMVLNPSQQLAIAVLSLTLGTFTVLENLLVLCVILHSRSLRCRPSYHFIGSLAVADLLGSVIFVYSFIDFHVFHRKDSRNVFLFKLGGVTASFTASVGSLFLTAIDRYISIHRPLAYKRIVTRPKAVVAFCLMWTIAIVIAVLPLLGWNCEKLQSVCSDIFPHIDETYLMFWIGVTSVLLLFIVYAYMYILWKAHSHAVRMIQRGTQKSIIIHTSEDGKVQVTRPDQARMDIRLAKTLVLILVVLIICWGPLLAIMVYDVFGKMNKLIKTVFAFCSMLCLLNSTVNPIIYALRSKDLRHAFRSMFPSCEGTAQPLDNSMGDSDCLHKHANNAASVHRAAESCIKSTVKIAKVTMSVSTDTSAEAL

Molecule `CCNC(=O)NC1CCN(c2ncnc3c2nc(-c2ccccc2Cl)n3-c2ccc(Cl)cc2)CC1` [Compound 17c, 1-{1-[8-(2-Chlorophenyl)-9-(4-chlorophenyl)-9H-purin-6-yl]-piperidin-4-yl}-3-ethylurea] yielded a Kb at CB1 [1] of 149 nM.
Turning to `CC(C)NC(=O)N1CCC(Nc2ncnc3c2nc(-c2ccccc2Cl)n3-c2ccc(Cl)cc2)CC1` [Compound 14d, 4-{[8-(2-Chlorophenyl)-9-(4-chlorophenyl)-9H-purin-6-yl]amino}-N-(propan-2-yl)piperidine-1-carboxamide], the Kb on CB1 [1] worked out at 495 nM.
On the same count and under the same terms, to `CCNC(=O)N1CCC[C@H](Nc2ncnc3c2nc(-c2ccccc2Cl)n3-c2ccc(Cl)cc2)C1` [Compound 16c, (3S)-3-{[8-(2-Chlorophenyl)-9-(4-chlorophenyl)-9H-purin-6-yl]-amino}-N-ethylpiperidine-1-carboxamide] belongs 1150 nM.
With `NC1(c2ccccc2)CCN(c2ncnc3c2nc(-c2ccccc2Cl)n3-c2ccc(Cl)cc2)CC1` [Compound 11, 1-[8-(2-Chlorophenyl)-9-(4-chlorophenyl)-9H-purin-6-yl]-4-phe-nylpiperidin-4-amine], the Kb at CB1 [1] came out at 15.9 nM. In addition, the “MDCK-mdr1 A to B” value in the data set on MDCK-mdr1 cells is reported as below 1%.
At CB1 [1], `CC(=O)N1CCC[C@@H](Nc2ncnc3c2nc(-c2ccccc2Cl)n3-c2ccc(Cl)cc2)C1` [Compound 15d, 1-[(3R)-3-{[8-(2-Chlorophenyl)-9-(4-chlorophenyl)-9H-purin-6-yl]-amino}piperidin-1-yl]ethan-1-one] displayed a Kb of 920 nM.
Same read-out and setting: in the case of `CCNC(=O)N1CCC[C@@H](Nc2ncnc3c2nc(-c2ccccc2Cl)n3-c2ccc(Cl)cc2)C1` [Compound 15c, (3R)-3-{[8-(2-Chlorophenyl)-9-(4-chlorophenyl)-9H-purin-6-yl]-amino}-N-ethylpiperidine-1-carboxamide] it was 1500 nM; in that of `CC(C)NC(=O)NC1CCN(c2ncnc3c2nc(-c2ccccc2Cl)n3-c2ccc(Cl)cc2)CC1` [Compound 17d, 1-{1-[8-(2-Chlorophenyl)-9-(4-chlorophenyl)-9H-purin-6-yl]-piperidin-4-yl}-3-(propan-2-yl)urea], 133 nM; in that of `CCNC(=O)N1CCC(Nc2ncnc3c2nc(-c2ccccc2Cl)n3-c2ccc(Cl)cc2)CC1` [Compound 14c, 4-{[8-(2-Chlorophenyl)-9-(4-chlorophenyl)-9H-purin-6-yl]amino}-N-ethylpiperidine-1-carboxamide], 1150 nM.
The same measure, in the same setting: in the case of `CCNC(=O)NC1(c2ccccc2)CCN(c2ncnc3c2nc(-c2ccccc2Cl)n3-c2ccc(Cl)cc2)CC1` [Compound 13b, 1-{1-[8-(2-Chlorophenyl)-9-(4-chlorophenyl)-9H-purin-6-yl]-4-phenylpiperidin-4-yl}-3-ethylurea] it was 443 nM; in that of `CCCNC(=O)N1CCC(Nc2ncnc3c2nc(-c2ccccc2Cl)n3-c2ccc(Cl)cc2)CC1` [Compound 14e, 4-{[8-(2-Chlorophenyl)-9-(4-chlorophenyl)-9H-purin-6-yl]amino}-N-propylpiperidine-1-carboxamide], 1960 nM.
On the same count and under the same terms, in the case of `CC(=O)N1CCC[C@H](Nc2ncnc3c2nc(-c2ccccc2Cl)n3-c2ccc(Cl)cc2)C1` [Compound 16d, 1-[(3S)-3-{[8-(2-Chlorophenyl)-9-(4-chlorophenyl)-9H-purin-6-yl]-amino}piperidin-1-yl]ethan-1-one] it was 4450 nM.
On to `CS(=O)(=O)NC1(c2ccccc2)CCN(c2ncnc3c2nc(-c2ccccc2Cl)n3-c2ccc(Cl)cc2)CC1` [Compound 12, N-{1-[8-(2-Chlorophenyl)-9-(4-chlorophenyl)-9H-purin-6-yl]-4-phenylpiperidin-4-yl}methanesulfonamide], for which, in data set [2] (SD rats, 10 mg/kg oral), the “brain penetration (in words)” value is “limited brain penetration” and the “time post dose of maximum concentration” value is 240 min. In data set [2] (oral dosing in rats, 10 mg/kg), the “clearance (in words)” value was “favorable clearance” and the “oral absorption (in words)” value was “excellent oral absorption”. The “MDCK-mdr1 A to B” value with MDCK-mdr1 cells is below 1%.
`CCCCNC(=O)NC1(c2ccccc2)CCN(c2ncnc3c2nc(-c2ccccc2Cl)n3-c2ccc(Cl)cc2)CC1` [Compound 13e, 3-Butyl-1-{1-[8-(2-chlorophenyl)-9-(4-chlorophenyl)-9H-purin-6-yl]-4-phenylpiperidin-4-yl}urea]: the Kb on CB1 [1] turned out to be 62 nM.
For the molecule `CC(=O)NC1CCN(c2ncnc3c2nc(-c2ccccc2Cl)n3-c2ccc(Cl)cc2)CC1` [Compound 17g, N-{1-[8-(2-Chlorophenyl)-9-(4-chlorophenyl)-9H-purin-6-yl]-piperidin-4-yl}acetamide], the Kb at CB1 [1] came to 631 nM.
As to `O=C(NC1CCCCC1)NC1(c2ccccc2)CCN(c2ncnc3c2nc(-c2ccccc2Cl)n3-c2ccc(Cl)cc2)CC1` [Compound 13g, 3-{1-[8-(2-Chlorophenyl)-9-(4-chlorophenyl)-9H-purin-6-yl]-4-phenylpiperidin-4-yl}-1-cyclohexylurea], on CB1 [1], the Kb was found to be 199 nM.
The same measure, in the same setting: in the case of `CCCCNC(=O)NC1CCN(c2ncnc3c2nc(-c2ccccc2Cl)n3-c2ccc(Cl)cc2)CC1` [Compound 17f, 3-Butyl-1-{1-[8-(2-chlorophenyl)-9-(4-chlorophenyl)-9H-purin-6-yl]piperidin-4-yl}urea] it was 49 nM.
At CB1 [1], `CS(=O)(=O)N1CCC[C@H](Nc2ncnc3c2nc(-c2ccccc2Cl)n3-c2ccc(Cl)cc2)C1` [Compound 16e, 8-(2-Chlorophenyl)-9-(4-chlorophenyl)-N-[(3S)-1-methanesulfonylpiperidin-3-yl]-9H-purin-6-amine] yielded a Kb of 6040 nM.
As for `CCCNC(=O)NC1CCN(c2ncnc3c2nc(-c2ccccc2Cl)n3-c2ccc(Cl)cc2)CC1` [Compound 17e, 1-{1-[8-(2-chlorophenyl)-9-(4-chlorophenyl)-9H-purin-6-yl]-piperidin-4-yl}-3-propylurea], the Kb on CB1 [1] stood at 132 nM.
The molecule `CC(C)(C)NC(=O)NC1(c2ccccc2)CCN(c2ncnc3c2nc(-c2ccccc2Cl)n3-c2ccc(Cl)cc2)CC1` [Compound 13a, 3-tert-Butyl-1-{1-[8-(2-chlorophenyl)-9-(4-chlorophenyl)-9H-purin-6-yl]-4-phenylpiperidin-4-yl}urea] came in with a Kb on CB1 [1] of 19.2 nM. The “MDCK-mdr1 A to B” value in the data set with MDCK-mdr1 cells is below 1%. Besides, in data set [3], the “metabolism in S9 fraction (in words)” value is given as “significant metabolism”.
On CB1 [1], `CS(=O)(=O)N1CCC[C@@H](Nc2ncnc3c2nc(-c2ccccc2Cl)n3-c2ccc(Cl)cc2)C1` [Compound 15e, 8-(2-Chlorophenyl)-9-(4-chlorophenyl)-N-[(3R)-1-methanesulfonylpiperidin-3-yl]-9H-purin-6-amine] yielded a Kb of 346 nM.
Still for that read-out and setting: to `CS(=O)(=O)NC1CCN(c2ncnc3c2nc(-c2ccccc2Cl)n3-c2ccc(Cl)cc2)CC1` [Compound 17h, N-{1-[8-(2-Chlorophenyl)-9-(4-chlorophenyl)-9H-purin-6-yl]-piperidin-4-yl}methanesulfonamide] belongs 71 nM.
For `CCCCNC(=O)N1CCC(Nc2ncnc3c2nc(-c2ccccc2Cl)n3-c2ccc(Cl)cc2)CC1` [Compound 14f, N-Butyl-4-{[8-(2-chlorophenyl)-9-(4-chlorophenyl)-9H-purin-6-yl]amino}piperidine-1-carboxamide], the “CB2/CB1 Ki ratio” value at CB1 [4] is reported as above 5.
Take `CC(C)(C)OC(=O)NC1(c2ccccc2)CCN(c2ncnc3c2nc(-c2ccccc2Cl)n3-c2ccc(Cl)cc2)CC1` [Compound 10, tert-Butyl N-{1-[8-(2-chlorophenyl)-9-(4-chlorophenyl)-9H-purin-6-yl]-4-phenylpiperidin-4-yl}carbamate]: at CB1 [1], the Kb came out at 3.9 nM. Further, the “MDCK-mdr1 A to B” value in the data set with MDCK-mdr1 cells is below 1%.
As to `CS(=O)(=O)N1CCC(Nc2ncnc3c2nc(-c2ccccc2Cl)n3-c2ccc(Cl)cc2)CC1` [Compound 14g, 8-(2-Chlorophenyl)-9-(4-chlorophenyl)-N-(1-methanesulfonylpiperidin-4-yl)-9H-purin-6-amine], the Kb on CB1 [1] turned out to be 1650 nM.
Take `CCNC1(C(N)=O)CCN(c2ncnc3c2nc(-c2ccccc2Cl)n3-c2ccc(Cl)cc2)CC1` [Compound 2, otenabant]: the brain exposure in data set [5] is given as around 33%.
Take `CCOC(=O)CNC(=O)NC1(c2ccccc2)CCN(c2ncnc3c2nc(-c2ccccc2Cl)n3-c2ccc(Cl)cc2)CC1` [Compound 13f, Ethyl 2-[({1-[8-(2-chlorophenyl)-9-(4-chlorophenyl)-9H-purin-6-yl]-4-phenylpiperidin-4-yl}carbamoyl)amino]acetate]: at CB1 [1], the Kb is 171 nM.
Regarding `Clc1ccc(-n2c(-c3ccccc3Cl)nc3c(NC4CCNCC4)ncnc32)cc1` [Compound 14b, 8-(2-Chlorophenyl)-9-(4-chlorophenyl)-N-(piperidin-4-yl)-9H-purin-6-amine], the Kb at CB1 [1] was found to be 5710 nM.

Source of the values: article PMC4492447 (Journal of medicinal chemistry, 2012).
